The term IC50 denotes the concentration that gives 50% inhibition.

Holding throughout (type): cell-based, CHO
Data set [1] has as its target T1, 1,25-dihydroxyvitamin D(3) 24-hydroxylase, mitochondrial (Homo sapiens, UniProt Q07973).
T1 sequence (Q07973 whole entry): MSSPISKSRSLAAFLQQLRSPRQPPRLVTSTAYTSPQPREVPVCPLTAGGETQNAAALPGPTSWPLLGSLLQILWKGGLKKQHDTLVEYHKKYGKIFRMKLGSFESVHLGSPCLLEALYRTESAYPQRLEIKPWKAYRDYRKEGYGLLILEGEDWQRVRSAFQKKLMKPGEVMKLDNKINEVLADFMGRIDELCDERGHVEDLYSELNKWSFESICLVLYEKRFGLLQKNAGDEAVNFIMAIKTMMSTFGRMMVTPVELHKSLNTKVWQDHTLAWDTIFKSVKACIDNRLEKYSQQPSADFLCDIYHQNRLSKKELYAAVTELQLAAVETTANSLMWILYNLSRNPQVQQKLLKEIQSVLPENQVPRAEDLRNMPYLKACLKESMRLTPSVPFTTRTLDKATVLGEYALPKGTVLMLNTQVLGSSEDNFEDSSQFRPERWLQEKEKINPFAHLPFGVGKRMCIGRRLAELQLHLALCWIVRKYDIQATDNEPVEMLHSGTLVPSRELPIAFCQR
The data set is described as follows: Inhibition of CYP24A1 expressed in […].

The target of data set [2] is 1,25-dihydroxyvitamin D(3) 24-hydroxylase, mitochondrial (Homo sapiens, UniProt Q07973, M416T). The data set is described as follows: Inhibition of CYP24A1 M416T mutant expressed in […]. Summed up:
(§1)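 V79-4 Chinese hamster lung fibroblasts stably expressing wild-type or mutant (L148F, M416T) CYP24A1 were grown in DMEM with FCS, antibiotics and hygromycin at 5% CO₂, then subcultured into 6-well plates for 24 h. Incubation was for 6 h in 1% BSA DMEM with 100,000 CPM/well [1β-³H]1α,25-(OH)₂D₃ and DPPD antioxidant. Inhibitors, from ethanol stocks, were tested at 10⁻⁴–10⁻⁷ M. Methanol stopped the reaction, followed by scintillation counting.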

Data set [3] concerns the target 1,25-dihydroxyvitamin D(3) 24-hydroxylase, mitochondrial (Homo sapiens, UniProt Q07973, L148F). The data set is described as follows: Inhibition of CYP24A1 L148F mutant expressed in […]. Summed up: as §1
Data set [4] concerns the target T2, Sterol 26-hydroxylase, mitochondrial (Homo sapiens, UniProt Q02318).
T2 sequence (Q02318 whole entry): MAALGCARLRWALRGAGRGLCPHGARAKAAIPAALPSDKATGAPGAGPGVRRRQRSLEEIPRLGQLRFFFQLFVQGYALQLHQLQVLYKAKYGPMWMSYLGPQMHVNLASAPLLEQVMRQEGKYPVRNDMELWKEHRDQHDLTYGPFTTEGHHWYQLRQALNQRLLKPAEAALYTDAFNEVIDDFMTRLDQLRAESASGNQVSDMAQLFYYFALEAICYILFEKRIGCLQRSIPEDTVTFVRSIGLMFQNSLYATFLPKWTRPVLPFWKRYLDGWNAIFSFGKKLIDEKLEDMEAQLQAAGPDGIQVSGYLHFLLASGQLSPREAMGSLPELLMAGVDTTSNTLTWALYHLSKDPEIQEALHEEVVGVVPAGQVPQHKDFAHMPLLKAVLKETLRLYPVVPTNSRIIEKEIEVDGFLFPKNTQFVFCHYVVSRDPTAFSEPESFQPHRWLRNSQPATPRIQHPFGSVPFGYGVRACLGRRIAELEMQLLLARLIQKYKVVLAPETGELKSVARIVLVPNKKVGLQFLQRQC
The data set is described as follows: Inhibition of CYP27A1 expressed in […]. Summed up:
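V79-4 fibroblasts stably expressing wild-type CYP27A1 were cultured in supplemented DMEM and plated in 6-well plates 24 h before use. They were incubated for 24 h in 1% BSA DMEM with 1α-OH-D₃ substrate plus DPPD, with inhibitors at four concentrations (10⁻⁴–10⁻⁷ M). No-inhibitor, dead-cell and no-cell controls were included. Methanol stopped the reaction, then Bligh-Dyer extraction and silica HPLC with photodiode-array detection quantified the metabolite.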

1,25-dihydroxyvitamin D(3) 24-hydroxylase, mitochondrial (Homo sapiens, UniProt Q07973, M416T), sequence (Q07973 36-514 M416T limits assumed): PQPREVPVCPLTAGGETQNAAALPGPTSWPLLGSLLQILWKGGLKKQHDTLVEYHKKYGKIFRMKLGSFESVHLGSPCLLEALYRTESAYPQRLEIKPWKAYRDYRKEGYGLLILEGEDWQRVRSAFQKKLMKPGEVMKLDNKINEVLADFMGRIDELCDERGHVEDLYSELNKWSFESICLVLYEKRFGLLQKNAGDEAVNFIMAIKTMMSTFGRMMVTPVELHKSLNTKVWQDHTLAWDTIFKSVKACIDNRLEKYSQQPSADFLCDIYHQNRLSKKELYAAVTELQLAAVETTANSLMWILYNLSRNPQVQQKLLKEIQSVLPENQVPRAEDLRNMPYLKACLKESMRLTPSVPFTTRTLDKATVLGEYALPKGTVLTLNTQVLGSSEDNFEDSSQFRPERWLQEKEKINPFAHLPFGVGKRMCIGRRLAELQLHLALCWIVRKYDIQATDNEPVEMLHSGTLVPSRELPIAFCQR
1,25-dihydroxyvitamin D(3) 24-hydroxylase, mitochondrial (Homo sapiens, UniProt Q07973, L148F), sequence (Q07973 36-514 L148F limits assumed): as the sequence (Q07973 36-514 M416T limits assumed) above, with L113F, T381M counted along it

For `COc1ccc2c(c1)CCC(Cc1ccccc1CCc1ccccc1)C2=O` (stereo not given), in data set [1], inhibition was half-maximal at 25.6 µM (IC50). For the same compound, the “inhibition (INH)” value in data set [2] and in data set [3] was “Active” in each case.
Compound `COc1ccc2c(c1)CC/C(=C\c1ccccc1-c1ccccc1)C2=O` showed a half-maximal inhibitory concentration (IC50) in data set [1] of 111 µM.
For `COc1ccc2c(c1)CC/C(=C\c1ccccc1/C=C/c1ccccc1)C2=O`, the IC50 in data set [4] came out at 5.69 µM; in data set [1] it was 5.08 µM.
For `COc1ccc2c(c1)CCC(Cc1ccccc1C(F)(F)F)C2=O` (stereo not given) the same measures were 5.34 µM and 2.08 µM.
For the compound `CCc1ccccc1CC1CCc2cc(OC)ccc2C1=O` (stereo not given), the half-inhibitory concentration (IC50) came to 8.23 µM in data set [4] and 1.92 µM in data set [1].
For `COc1ccc2c(c1)CCC(Cc1ccccc1Br)C2=O` (stereo not given) the same measures were 0.059 µM and 16.3 µM.
`COc1ccc2c(c1)CCC(Cc1ccccc1-c1ccccc1)C2=O` (stereo not given) had an IC50 in data set [1] of 128 µM.
Same read-out and setting: for `COc1ccc2c(c1)CCC(Cc1ccccc1/C=C/c1ccccc1)C2=O` (stereo not given) the value was 343 µM.
The same measure, in the same setting: for `COc1ccc2c(c1)CC/C(=C\c1ccccc1C(F)(F)F)C2=O` the value was 11.2 µM; for `CCc1ccccc1/C=C1\CCc2cc(OC)ccc2C1=O`, 10.8 µM; for `COc1ccc2c(c1)CC/C(=C\c1ccccc1C)C2=O`, 480 µM.
In data set [1], `COc1ccc2c(c1)CCC(Cc1ccccc1C)C2=O` (stereo not given) had an IC50 of 127 µM.
As for `COc1ccc2c(c1)CC/C(=C\c1ccccc1Br)C2=O`, the half-inhibitory concentration (IC50) worked out at 4.33 µM in data set [4] and 122 µM in data set [1].

These data come from ChEMBL document CHEMBL1250470, “Synthesis and CYP24A1 inhibitory activity of (E)-2-(2-substituted benzylidene)- and 2-(2-substituted benzyl)-6-methoxy-tetralones” (Eur J Med Chem, 2010).
